Experiments:
Format in all cases: functional
[1] = tested on: ACHN; assay: Cytotoxicity against human ACHN cells after 48 hrs by SRB assay
Summary of the method: (§1)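 NCI 60-line five-dose screen. Cells were preincubated 24 h at 37 °C under 5% CO2 and 100% humidity, and time-zero plates were TCA-fixed when compound was added. Five 10-fold concentrations (0.01–100) were tested for 48 h. Cells were fixed with cold TCA (final 10%, 60 min, 4 °C), stained with 0.4% SRB for 10 min, and read at 515 nm. GI50, TGI and LC50 came from growth-percentage formulas, with out-of-range values given as > or <.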

[2] = tested on: Malme-3M; assay: Cytotoxicity against human MALME-3M cells after 48 hrs by SRB assay; summary of the method: as §1
[3] = tested on: M14; assay: Cytotoxicity against human M14 cells after 48 hrs by SRB assay; conditions: M14, 48 h; summary of the method: as §1
[4] = tested on: HCT-116; assay: Cytotoxicity against human HCT116 cells after 48 hrs by SRB assay; conditions: HCT-116, 48 h; summary of the method: as §1
[5] = tested on: SK-OV-3; assay: Cytotoxicity against human SKOV3 cells after 48 hrs by SRB assay; conditions: SK-OV-3, 48 h
Summary of the method: (§2)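 NCI 60-line five-dose screen: cells plated, held 24 h at 37 °C, 5% CO₂ before treatment, with a TCA-fixed time-zero plate. Five final concentrations (0.01–100 µM, 10-fold dilutions) for 48 h. Cells fixed with cold TCA (10% final) and stained with 0.4% SRB in 1% acetic acid. Dye dissolved in 10 mM Tris and read at 515 nm. GI₅₀, TGI and LC₅₀ taken from percent-growth curves.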

[6] = tested on: HOP-62; assay: Cytotoxicity against human HOP62 cells after 48 hrs by SRB assay; conditions: HOP-62, 48 h; summary of the method: as §1
[7] = tested on: SK-MEL-28; assay: Cytotoxicity against human SK-MEL-28 cells after 48 hrs by SRB assay; conditions: SK-MEL-28, 48 h; summary of the method: as §1
[8] = tested on: RXF 393; assay: Cytotoxicity against human RXF393 cells after 48 hrs by SRB assay; conditions: RXF 393, 48 h; summary of the method: as §1
[9] = tested on: HL-60(TB); assay: Cytotoxicity against human HL-60(TB) cells after 48 hrs by SRB assay; conditions: HL-60, 48 h
Summary of the method: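 NCI five-dose screen: cells preincubated 24 h at 37 °C, 5% CO₂, with time-zero plates TCA-fixed. Five 10-fold dilutions (0.01–100) were added and cells incubated for 48 h, then fixed in 10% TCA for 60 min at 4 °C. Staining used 0.4% SRB in 1% acetic acid, solubilised in 10 mM Tris, with A515 read. GI₅₀, TGI and LC₅₀ were derived from Tz, control and test absorbances.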

[10] = tested on: SNB-19; assay: Cytotoxicity against human SNB19 cells after 48 hrs by SRB assay; conditions: SNB-19, 48 h; summary of the method: as §2
[11] = tested on: KM12; assay: Cytotoxicity against human KM12 cells after 48 hrs by SRB assay; conditions: KM12, 48 h; summary of the method: as §1
[12] = tested on: SK-MEL-5; assay: Cytotoxicity against human SK-MEL-5 cells after 48 hrs by SRB assay; conditions: SK-MEL-5, 48 h; summary of the method: as §1
[13] = tested on: BT-549; assay: Cytotoxicity against human BT549 cells after 48 hrs by SRB assay; conditions: BT-549, 48 h; summary of the method: as §1
[14] = tested on: UO-31; assay: Cytotoxicity against human UO31 cells after 48 hrs by SRB assay; conditions: UO-31, 48 h; summary of the method: as §2
[15] = tested on: OVCAR-3; assay: Cytotoxicity against human OVCAR3 cells after 48 hrs by SRB assay; conditions: OVCAR-3, 48 h; summary of the method: as §1
[16] = tested on: IGROV-1; assay: Growth inhibition of human IGROV1 cells at 10 uM after 48 hrs by SRB assay relative to control; conditions: IGROV-1, 48 h, read-out: GI
Summary of the method: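 NCI single-dose primary screen: compound added at 1 × 10⁻⁵ M, cultures incubated 48 h. Protein stained with sulforhodamine B. Result given as percent growth of treated cells relative to untreated controls, where negative values mean cell kill.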

[17] = tested on: OVCAR-8; assay: Cytotoxicity against human OVCAR8 cells after 48 hrs by SRB assay; conditions: OVCAR-8, 48 h; summary of the method: as §1
[18] = read-out: LC50 (the source's name)
[19] = read-out: pLC50 (the source's name) (converted)

O=C(CCc1nnc2sc(-c3ccc(Cl)cc3Cl)nn12)c1nc2ccccc2[nH]1
GI50 ([1]; read-out: GI50): 0.339 µM | LC50 (50% lethal concentration) ([1]; read-out: LC50): 4.67 µM | TGI ([1]; read-out: TGI): 1.35 µM | GI50 ([1]; read-out: pGI50 (converted)): 0.339 µM | LC50 (50% lethal concentration) ([1]; read-out: pLC50 (converted)): 4.68 µM | TGI ([1]; read-out: pTGI (converted)): 1.35 µM | GI50 ([2]; read-out: GI50): 0.762 µM | TGI ([2]; read-out: TGI): 2.94 µM | GI50 ([2]; read-out: pGI50 (converted)): 0.759 µM | TGI ([2]; read-out: pTGI (converted)): 2.95 µM | GI50 ([3]; read-out: GI50): 0.596 µM | TGI ([3]; read-out: TGI): 2.45 µM | GI50 ([3]; read-out: pGI50 (converted)): 0.603 µM | TGI ([3]; read-out: pTGI (converted)): 2.45 µM | GI50 ([4]; read-out: GI50): 0.32 µM | CC50 [4, 18]: 5.06 µM | TGI ([4]; read-out: TGI): 1.24 µM | GI50 ([4]; read-out: pGI50 (converted)): 0.316 µM | CC50 [4, 19]: 5.01 µM | TGI ([4]; read-out: pTGI (converted)): 1.23 µM | GI50 ([5]; read-out: GI50): 1.86 µM | LC50 ([5]; read-out: LC50): 7.28 µM | TGI ([5]; read-out: TGI): 3.68 µM | GI50 ([5]; read-out: pGI50 (converted)): 1.86 µM | LC50 ([5]; read-out: pLC50 (converted)): 7.24 µM | TGI ([5]; read-out: pTGI (converted)): 3.72 µM | GI50 ([6]; read-out: GI50): 0.576 µM | CC50 [6, 18]: 6.16 µM | TGI ([6]; read-out: TGI): 2.12 µM | GI50 ([6]; read-out: pGI50 (converted)): 0.575 µM | CC50 [6, 19]: 6.17 µM | TGI ([6]; read-out: pTGI (converted)): 2.14 µM | GI50 ([7]; read-out: GI50): 0.474 µM | CC50 [7, 18]: 4.24 µM | TGI ([7]; read-out: TGI): 1.67 µM | GI50 ([7]; read-out: pGI50 (converted)): 0.479 µM | CC50 [7, 19]: 4.27 µM | TGI ([7]; read-out: pTGI (converted)): 1.66 µM | GI50 ([8]; read-out: GI50): 0.674 µM | CC50 [8, 18]: 4.55 µM | TGI ([8]; read-out: TGI): 1.99 µM | GI50 ([8]; read-out: pGI50 (converted)): 0.676 µM | CC50 [8, 19]: 4.57 µM | TGI ([8]; read-out: pTGI (converted)): 2 µM | GI50 ([9]; read-out: GI50): 0.862 µM | CC50 [9, 18]: > 100 µM | TGI ([9]; read-out: TGI): 5.93 µM | GI50 ([9]; read-out: pGI50 (converted)): 0.871 µM | CC50 [9, 19]: > 100 µM | TGI ([9]; read-out: pTGI (converted)): 5.89 µM | GI50 ([10]; read-out: GI50): 1.37 µM | CC50 [10, 18]: > 100 µM | TGI ([10]; read-out: TGI): 5.44 µM | GI50 ([10]; read-out: pGI50 (converted)): 1.38 µM | CC50 [10, 19]: > 100 µM | TGI ([10]; read-out: pTGI (converted)): 5.5 µM | GI50 ([11]; read-out: GI50): 1.16 µM | CC50 [11, 18]: 7.7 µM | TGI ([11]; read-out: TGI): 2.99 µM | GI50 ([11]; read-out: pGI50 (converted)): 1.15 µM | CC50 [11, 19]: 7.76 µM | TGI ([11]; read-out: pTGI (converted)): 3.02 µM | GI50 ([12]; read-out: GI50): 1.39 µM | CC50 [12, 18]: 5.19 µM | TGI ([12]; read-out: TGI): 2.69 µM | GI50 ([12]; read-out: pGI50 (converted)): 1.38 µM | CC50 [12, 19]: 5.25 µM | TGI ([12]; read-out: pTGI (converted)): 2.69 µM | GI50 ([13]; read-out: GI50): 2.16 µM | LC50 ([13]; read-out: LC50): > 100 µM | TGI ([13]; read-out: TGI): 4.77 µM | GI50 ([13]; read-out: pGI50 (converted)): 2.14 µM | LC50 ([13]; read-out: pLC50 (converted)): > 100 µM | TGI ([13]; read-out: pTGI (converted)): 4.79 µM | GI50 ([14]; read-out: GI50): 0.576 µM | LC50 ([14]; read-out: LC50): 4.63 µM | TGI ([14]; read-out: TGI): 2.02 µM | GI50 ([14]; read-out: pGI50 (converted)): 0.575 µM | LC50 ([14]; read-out: pLC50 (converted)): 4.68 µM | TGI ([14]; read-out: pTGI (converted)): 2.04 µM | GI50 ([15]; read-out: GI50): 0.514 µM | LC50 ([15]; read-out: LC50): 4.6 µM | TGI ([15]; read-out: TGI): 1.8 µM | GI50 ([15]; read-out: pGI50 (converted)): 0.513 µM | LC50 ([15]; read-out: pLC50 (converted)): 4.57 µM | TGI ([15]; read-out: pTGI (converted)): 1.82 µM | inhibition of growth at 10 µM [16]: ≤ 32% | GI50 ([17]; read-out: GI50): 2.58 µM | LC50 (lethal concentration 50%) ([17]; read-out: LC50): > 100 µM | TGI ([17]; read-out: TGI): > 100 µM | GI50 ([17]; read-out: pGI50 (converted)): 2.57 µM | LC50 (lethal concentration 50%) ([17]; read-out: pLC50 (converted)): > 100 µM | TGI ([17]; read-out: pTGI): > 100 µM

From ChEMBL document CHEMBL2331220, “Benzimidazole clubbed with triazolo-thiadiazoles and triazolo-thiadiazines: new anticancer agents” (2013)
